# Article PMC9939367 (Acta Pharmaceutica Sinica. B, 2022)
# Values joined by “and” are separate entries in the source; they are usually repeats but may differ in a detail not shown here. Equal entries are not always repeated.
# Legend:
# S1R (σ1R) = S1R (σ1R) (Cavia porcellus, UniProt Q60492); assay: [3H]; format: binding; details: guinea pig brain membranes, 1 mmol/L DPH
# MOR = MOR (Rattus norvegicus, UniProt P33535); assay: Brain MOR occupancy, ex vivo autoradiography with [3H]-DAMGO; format: in vivo; details: ip, read-out: MOR occupancy, average, 3 mg/kg i.p.
# MOR, sequence (P33535 whole entry): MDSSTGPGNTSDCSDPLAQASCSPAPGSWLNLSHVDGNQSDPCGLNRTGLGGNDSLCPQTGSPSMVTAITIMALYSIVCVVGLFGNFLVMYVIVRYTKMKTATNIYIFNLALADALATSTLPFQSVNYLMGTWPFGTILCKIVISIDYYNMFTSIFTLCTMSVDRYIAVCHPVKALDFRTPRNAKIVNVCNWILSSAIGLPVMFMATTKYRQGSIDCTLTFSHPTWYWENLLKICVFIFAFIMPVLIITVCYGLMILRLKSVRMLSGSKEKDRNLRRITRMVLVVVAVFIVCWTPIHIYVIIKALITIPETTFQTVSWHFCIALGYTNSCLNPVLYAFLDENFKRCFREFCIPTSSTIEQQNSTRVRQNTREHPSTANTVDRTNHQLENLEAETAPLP
# [1] = Plasma pharmacokinetics in ferrets, single i.p. dose; format: in vivo, ferret
# Summary of the method: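 Male ferrets received a single i.p. dose of 0.5 or 1 mg/kg. Serial blood was drawn via carotid catheter at predose, 5, 15, 30 min and 1, 2, 4, 7, 24 h. Samples went into heparinized tubes and were spun 4 °C, 3700 × g, 10 min. Plasma was acetonitrile-precipitated and measured by LC–MS/MS (LOQ 1 ng/mL). AUC and Cmax came from non-compartmental analysis.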
# [2] = Plasma and brain pharmacokinetics, 3 mg/kg i.p. single dose; format: in vivo; details: rat
# Summary of the method: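 Male Wistar rats got a single 3 mg/kg i.p. dose: 48 rats, 8 sampling points, 6 per point. Blood went into heparinized tubes and was centrifuged 4 °C, 3700 × g, 10 min. Brains were homogenized in DPBS (1:5 w/w). After acetonitrile protein precipitation, LC–MS/MS quantified drug (LOQ 1 ng/mL plasma, 2 ng/g brain). AUC, Cmax, Tmax and t1/2 came from non-compartmental analysis. Brain-to-plasma ratio = AUC brain/AUC plasma.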
# human MOR [3] = details: read-out: In vitro binding affinity (Ki), MOR; cited from earlier work
# [4] = Plasma levels in the MIA study, repeated b.i.d. s.c. dosing; format: in vivo, rat
# Summary of the method: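 MIA-injected male Wistar rats (n = 5/group) received 0.5, 1.5 or 3 mg/kg s.c. b.i.d. for 28 days, starting 14 days post-MIA. Caudal-vein blood was drawn on Day 1 (first dose) and Day 28 (last dose), 35–40 min post-dose, right after von Frey testing. Samples went into K2-EDTA tubes and were spun 4 °C, 3700 × g, 10 min. Acetonitrile precipitation preceded LC–MS/MS (LOQ 1 ng/mL). Values are mean ± SEM.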
# male Wistar rats [5] = assay: Intestinal transit inhibition; format: in vivo, rat
# male Wistar rats [6] = format: in vivo, rat; details: 3 mg/kg i.p.
# Summary of the method: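 Male Wistar rats received i.p. vehicle (0.5% hydroxypropyl methylcellulose) or test compound, dose groups n = 7–10. The read-out 20 min after dosing was paw-pressure PPT, tail-flick TFL, or von Frey PWT in carrageenan-, MIA- and SNI-induced pain models. Dose–response curves were fitted to a four-parameter logistic (variable slope) by least-squares non-linear fitting. Efficacy at 3 mg/kg i.p. was calculated from each model's curve.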
# male Wistar rats [7] = assay: Tail-flick test; format: in vivo, rat; details: for maximal effect, tail flick: single i.p.
# male Wistar rats [8] = assay: MIA-induced osteoarthritis pain, acute treatment, mechanical allodynia; format: in vivo, rat; details: for maximal effect, MIA mechanical allodynia: single i.p., ipsilateral paw
# human MOR [9] = molecular target: T1, human MOR (Homo sapiens, UniProt P35372); format: cell-based
# T1 sequence (P35372 whole entry): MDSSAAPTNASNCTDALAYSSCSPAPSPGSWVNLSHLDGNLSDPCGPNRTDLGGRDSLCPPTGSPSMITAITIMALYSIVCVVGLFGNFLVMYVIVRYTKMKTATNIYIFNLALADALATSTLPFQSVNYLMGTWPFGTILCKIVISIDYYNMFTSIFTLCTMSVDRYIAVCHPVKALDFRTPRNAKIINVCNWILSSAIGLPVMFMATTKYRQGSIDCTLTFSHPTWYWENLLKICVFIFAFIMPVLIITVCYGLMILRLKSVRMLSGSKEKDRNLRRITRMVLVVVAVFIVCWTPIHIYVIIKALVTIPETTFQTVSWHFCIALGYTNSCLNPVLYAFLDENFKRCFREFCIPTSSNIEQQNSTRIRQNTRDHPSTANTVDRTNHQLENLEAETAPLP
# human MOR [10] = molecular target: T1, human MOR; format: cell-based; remark: listed apart in the source
# human S1R = details: read-out: In vitro binding affinity (Ki), S1R; cited from earlier work
# [11] = system: male ferrets (Mustela putorius furo); assay: Proemetic response in ferrets; details: for emetic response (retching and vomiting, words) / nausea-like global score: 4 h observation
# male Wistar rats [12] = assay: Carrageenan-induced acute inflammatory pain, mechanical allodynia; format: in vivo, rat; details: for maximal effect, carrageenan mechanical allodynia: single i.p., ipsilateral paw
# mice = details: repeated b.i.d. administration for 10 days in mice; cited from earlier work
# [13] = more than 180 targets; cited from earlier work
# male Wistar rats [14] = assay: Spared nerve injury; format: in vivo, rat; details: for maximal effect, SNI mechanical allodynia: single i.p., ipsilateral paw
# male Wistar rats [15] = assay: Whole body plethysmography; format: in vivo, rat
# male Wistar rats [16] = assay: Paw pressure test; format: in vivo, rat; details: for maximal efficacy, paw pressure: single i.p.
# S1R = S1R (Rattus norvegicus, UniProt Q9R0C9); assay: Brain S1R occupancy, ex vivo autoradiography with [3H]-; format: in vivo; details: morphine 10 mg/kg, oxycodone 3 mg/kg i.p., 30 min
# S1R, sequence (Q9R0C9 whole entry): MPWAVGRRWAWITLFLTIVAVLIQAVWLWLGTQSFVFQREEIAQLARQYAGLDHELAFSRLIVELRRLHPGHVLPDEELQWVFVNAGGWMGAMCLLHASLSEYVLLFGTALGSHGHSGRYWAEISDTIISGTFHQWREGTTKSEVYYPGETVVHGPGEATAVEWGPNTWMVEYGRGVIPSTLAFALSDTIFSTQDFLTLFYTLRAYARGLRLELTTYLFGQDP
# S1R (σ1R), sequence (Q60492 whole entry): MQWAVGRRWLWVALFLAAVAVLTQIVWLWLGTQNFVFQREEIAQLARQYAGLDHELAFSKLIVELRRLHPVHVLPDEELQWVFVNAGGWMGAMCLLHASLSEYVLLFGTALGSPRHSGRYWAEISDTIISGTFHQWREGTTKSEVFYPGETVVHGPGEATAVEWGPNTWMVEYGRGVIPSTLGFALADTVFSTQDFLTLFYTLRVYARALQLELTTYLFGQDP
compound,measurement,setting,value
"CCN1CC2(CCN(CCc3cc(F)ccc3F)CC2)O[C@H](C)C1=O [WLB-73502, (R)-9-(2,5-difluorophenethyl)-4-ethyl-2-methyl-1-oxa-4,9-diazaspiro[5.5]undecan-3-one]",Ki without DPH/Ki with DPH,S1R (σ1R),0.9
same,receptor occupancy at 3 mg/kg,MOR,50%
same,AUC(0-inf),"[1]; ferret, plasma, ip, 1 mg/kg",2460 ± 625 ng·h/mL
same,Cmax,"[1]; ferret, plasma, ip, 1 mg/kg",620 ± 98 ng/mL
same,AUC in ferrets at 1 mg/kg relative to rats at 3 mg/kg,[1]; higher in ferrets,18 fold
same,Brain-to-plasma ratio (AUC brain/AUC plasma),[2]; 3 mg/kg i.p.,2.57
same,Cmax,"[2]; Wistar, brain, ip, 3 mg/kg",982 ± 191 ng/g
same,Tmax,"[2]; Wistar, brain, ip, 3 mg/kg, 3 mg/kg i.p.",4.8 min
same,half-life,"[2]; Wistar, brain, ip, 3 mg/kg, t1/2, brain, 3 mg/kg i.p.",20.4 min
same,AUC(0-inf),"[2]; Wistar, plasma, ip, 3 mg/kg",136 ± 15 ng·h/mL
same,Cmax,"[2]; Wistar, plasma, ip, 3 mg/kg",441 ± 73 ng/mL
same,Tmax,"[2]; Wistar, plasma, ip, 3 mg/kg, 3 mg/kg i.p.",4.8 min
same,Tmax,"[2]; Wistar, plasma, ip, 3 mg/kg, 3 mg/kg i.p., first sampling time",5 min
same,AUC0–∞,"[2]; brain, 3 mg/kg i.p.",350 ± 40 (ng·h/g)
same,Ki,human MOR [3],64 nM
same,Plasma concentration,"[4]; 0.5 mg/kg s.c. b.i.d., Day 28, 35–40 min after administration",82 ± 3.2 ng/mL
same,Plasma concentration,"[4]; 0.5 mg/kg s.c., Day 1, 35–40 min after administration",47.3 ± 3.8 ng/mL
same,Plasma concentration,"[4]; 1.5 mg/kg s.c. b.i.d., Day 28, 35–40 min after administration",283.7 ± 10.4 ng/mL
same,Plasma concentration,"[4]; 1.5 mg/kg s.c., Day 1, 35–40 min after administration",174.9 ± 7.4 ng/mL
same,Plasma concentration,"[4]; 3 mg/kg s.c. b.i.d., Day 28, 35–40 min after administration",550.6 ± 33.8 ng/mL
same,Plasma concentration,"[4]; 3 mg/kg s.c., Day 1, 35–40 min after administration",361 ± 24.7 ng/mL
same,intestinal transit inhibition,male Wistar rats [5]; 2.5 mg/kg i.p.,did not significantly inhibit
same,intestinal transit inhibition,male Wistar rats [5]; 5 mg/kg i.p.,did not significantly inhibit
same,intestinal transit inhibition,male Wistar rats [5]; 10 mg/kg i.p.,19%
same,intestinal transit inhibition,male Wistar rats [5]; 20 mg/kg i.p.,59%
same,"Antinociceptive efficacy, average of the pain models",male Wistar rats [6],75%
same,"potency relative to morphine, tail flick",male Wistar rats [7]; more potent than morphine,~4 fold
same,"maximal effect, tail flick",male Wistar rats [7],≥ 95%
same,"potency relative to morphine, MIA",male Wistar rats [8]; more potent than morphine,2 fold
same,"maximal effect, MIA mechanical allodynia",male Wistar rats [8],≥ 95%
same,effect on β-arrestin-2 recruitment,human MOR [9],no effect
same,"cAMP lgτ (operational efficacy, G-protein pathway)",human MOR [10],1.58
same,Ki,human S1R,118 nM
same,"emetic response (retching and vomiting, words)",[11]; 0.5 mg/kg i.p.,did not induce any emetic response
same,nausea-like global score,[11]; 0.5 mg/kg i.p.,~2
same,"emetic response (retching and vomiting, words)",[11]; 1 mg/kg i.p.,did not induce any emetic response
same,nausea-like global score,[11]; 1 mg/kg i.p.,~4
same,"potency relative to morphine, carrageenan",male Wistar rats [12]; more potent than morphine,2 fold
same,"maximal effect, carrageenan mechanical allodynia",male Wistar rats [12],≥ 80%
same,naloxone-precipitated withdrawal signs,mice,not detected
same,selectivity against target panel,[13],selective
same,"potency relative to morphine, SNI",male Wistar rats [14]; more potent than morphine,8 fold
same,"potency relative to oxycodone, SNI",male Wistar rats [14]; more potent than oxycodone,3 fold
same,"maximal effect, SNI mechanical allodynia",male Wistar rats [14],91.2 ± 5.9%
same,minute volume (MV) inhibition,male Wistar rats [15]; 1.25 mg/kg i.p.,did not significantly change MV
same,minute volume (MV) inhibition,male Wistar rats [15]; 5 mg/kg i.p.,did not significantly change MV
same,minute volume (MV) inhibition,male Wistar rats [15]; 10 mg/kg i.p.,~30%
same,minute volume (MV) inhibition,male Wistar rats [15]; 20 mg/kg i.p.,~30%
same,"potency relative to morphine, paw pressure",male Wistar rats [16]; more potent than morphine,~4 fold and 3 fold
same,"maximal efficacy, paw pressure",male Wistar rats [16],≥ 80%
"COc1ccc2c(c1)[C@]13CCCC[C@@H]1[C@H](C2)N(C)CC3 [dextromethorphan, Dextromethorphan, reference compound]",Ki without DPH/Ki with DPH,S1R (σ1R),9.0
"CN1CC[C@]23c4c5ccc(O)c4O[C@H]2[C@@H](O)C=C[C@H]3[C@H]1C5 [morphine, Morphine, reference compound]","maximal effect, tail flick",male Wistar rats [7],≥ 95%
same,"maximal effect, MIA mechanical allodynia",male Wistar rats [8],≥ 95%
same,effect on [3H]-(+)-pentazocine specific binding in rat cortex and striatum,S1R,neither morphine nor oxycodone had a significant effect
same,nausea-like global score,[11]; 0.5 mg/kg s.c.,~12
same,retches,"[11]; 0.5 mg/kg s.c., 4 h period",2.17 ± 0.60
same,vomits,"[11]; 0.5 mg/kg s.c., 4 h period",1.17 ± 0.65
same,"maximal effect, carrageenan mechanical allodynia",male Wistar rats [12],≥ 80%
same,"maximal effect, SNI mechanical allodynia",male Wistar rats [14],82.2 ± 11.1%
same,"maximal efficacy, paw pressure",male Wistar rats [16],≥ 80%
"COc1ccc2c3c1O[C@H]1C(=O)CC[C@@]4(O)[C@@H](C2)N(C)CC[C@]314 [oxycodone, reference compound]",intestinal transit inhibition,male Wistar rats [5]; 2.5 mg/kg i.p.,no effect
same,intestinal transit inhibition,male Wistar rats [5]; 5 mg/kg i.p.,72%
same,intestinal transit inhibition,male Wistar rats [5]; 10 mg/kg i.p.,93%
same,"maximal effect, tail flick",male Wistar rats [7],≥ 95%
same,"maximal effect, MIA mechanical allodynia",male Wistar rats [8],≥ 95%
same,β-Arrestin lgτ,human MOR [9],−0.28
same,"maximal effect, carrageenan mechanical allodynia",male Wistar rats [12],≥ 80%
same,"maximal effect, SNI mechanical allodynia",male Wistar rats [14],74.9 ± 7.5%
same,minute volume (MV) inhibition,male Wistar rats [15]; 1.25 mg/kg i.p.,did not significantly modify MV
same,minute volume (MV) inhibition,male Wistar rats [15]; 5 mg/kg i.p.,30%
same,minute volume (MV) inhibition,male Wistar rats [15]; 10 mg/kg i.p.,50%
same,"maximal efficacy, paw pressure",male Wistar rats [16],≥ 80%
